# Experimental data from ChEMBL document CHEMBL1127570, “Synthesis and anticonvulsant properties of new benzylpyridazine derivatives” (J Med Chem, 1994).
# Assays:
# Mus musculus [1] = species on record: Mus musculus; assay: (§1) Anticonvulsant activity against bicuculline induced seizures in mice; type: functional
# Summary of the method: (§2)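 Mice given compound 30 min before bicuculline 0.81 mg/kg iv (procedure after Heyer). Protection against clonic seizures recorded. Groups of 10 mice per dose; chi-square with Yates correction.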
# Mus musculus [2] = assay: Locomotor activity in maximal electroshock seizure+ indicates increase at 100 mg/kg; type: functional
# [3] = Central nervous system toxicity was performed by determining the median toxic dose in the rotarod test; type: organism-based; settings: mouse, in vivo
# Summary of the method: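 Rotarod neurotoxicity in mice, oral dosing 30 min before assay. Failure to stay 3 min on a 3-cm wooden rod turning at 8 rpm counts as toxic.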
# Mus musculus [4] = assay: Yohimbine induced seizures by administrating sc and the compound which do not exhibit at least one clonic seizure within 60 min was recorded; type: functional; settings: 1 h
# Summary of the method: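 Mice, 10 per dose, dosed 30 min before yohimbine 45 mg/kg sc. Animals with no clonic seizure within 60 min were counted as protected. ED50 by Litchfield–Wilcoxon; chi-square with Yates correction.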
# Mus musculus [5] = assay: Tested for the abolition of the hand leg tonic extensor component of the seizure induced by a 0.96 mg/kg sc injection of strychnine; type: functional; settings: route subcutaneous
# Summary of the method: (§3)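 Mice tested 30 min after compound for abolition of the tonic extensor component from strychnine 0.96 mg/kg sc. Chi-square with Yates correction; ED50 by Litchfield–Wilcoxon.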
# [6] = Protective index is the ratio between TD50 and ED50 values; type: functional
# Summary of the method: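 Protective index is rotarod TD50 divided by ED50. Both come from oral dosing in mice 30 min before test and are calculated by Litchfield–Wilcoxon.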
# Mus musculus [7] = species on record: Mus musculus; assay: Anticonvulsant activity in mice using the maximal electroshock seizure test.; type: functional
# Summary of the method: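 Oral dosing of mice 30 min before maximal electroshock via corneal electrodes. Protection is abolition of the hind limb tonic extensor component.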
# Mus musculus [8] = assay: Ability to prevent the tonic extensor component induced by 106.25 mg/kg sc of pentylenetetrazole; type: functional; settings: route subcutaneous
# Mus musculus [9] = assay: Tested for NMDLA induced seizures and protection against full generalized tonic seizures was recorded; Percentage of protection at 150 mg/kg per os.; type: functional; settings: for ED50: Mus musculus, po
# Summary of the method: (§4)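 Compounds given 30 min before N-methyl-D,L-aspartate 345 mg/kg sc in mice. Protection against full generalized tonic seizures recorded. Chi-square with Yates correction.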
# Mus musculus [10] = assay: Locomotor activity in maximal electroshock seizure. - indicates decrease at 100 mg/kg; type: functional
# Mus musculus [11] = assay: Anticonvulsant activity was measured using the maximal electroshock seizure test in mice. protection percentage at 100 mg/kg; type: functional; settings: for % protection at 100 mg/kg: Mus musculus
# Mus musculus [12] = assay: Ability to prevent the tonic extensor component induced by 106.25 mg/kg sc of pentylenetetrazole; Percentage of protection at 100 mg/kg per os.; type: functional
# Summary of the method: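 Mice dosed orally 30 min before pentylenetetrazole 106.25 mg/kg sc. Protection is block of the tonic extensor component. Groups of 10 mice per dose; chi-square with Yates correction; ED50 by Litchfield–Wilcoxon.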
# Mus musculus [13] = assay: Yohimbine induced seizures by administrating sc and the compound which do not exhibit at least one clonic seizure within 60 min was recorded; Percentage of protection at 150 mg/kg per os.; type: functional; settings: route subcutaneous; for ED50: Mus musculus, sc, 1 h
# Summary of the method: (§5)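 Compound given 30 min before yohimbine 45 mg/kg sc in mice. Animals without at least one clonic seizure within 60 min count as protected. Chi-square with Yates correction.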
# Mus musculus [14] = assay: Tested for NMDLA induced seizures and protection against full generalized tonic seizures was recorded; Percentage of protection at 100 mg/kg per os.; type: functional; settings: po; summary of the method: as §4
# Mus musculus [15] = assay: Tested for the abolition of the hand leg tonic extensor component of the seizure induced by a 0.96 mg/kg sc injection of strychnine; Percentage of protection at 100 mg/kg per os.; type: functional
# Summary of the method: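 Oral dose of 100 mg/kg in mice, 10 per dose, given 30 min before strychnine 0.96 mg/kg sc. Protection means abolition of the hind leg tonic extensor component, given as percentage of animals protected. Chi-square with Yates correction.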
# Mus musculus [16] = assay: Tested for the abolition of the hand leg tonic extensor component of the seizure induced by a 0.96 mg/kg sc injection of strychnine;Percentage of protection at 100 mg/kg per os.; type: functional; summary of the method: as §3
# Mus musculus [17] = assay: (§6) Anticonvulsant activity against bicuculline induced seizures in mice; Percentage of protection at 100 mg/kg per os.; type: functional; summary of the method: as §2
# Mus musculus [18] = species on record: Mus musculus; assay: as §1; type: functional; remark: listed apart in the source
# Summary of the method: (§7)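 Mice, 10 per dose. Test drug given 30 min before bicuculline 0.81 mg/kg iv; protection against clonic seizures recorded. Line 2: single oral dose of 100 mg/kg, given as percentage of animals protected. ED50 by Litchfield–Wilcoxon; chi-square with Yates correction.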
# Mus musculus [19] = species on record: Mus musculus; assay: Tested for NMDLA induced seizures and protection against full generalized tonic seizures was recorded; type: functional
# Summary of the method: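 NMDLA (N-methyl-D,L-aspartate) 345 mg/kg sc injected 30 min after test drug in mice, 10 per dose; protection against full generalized tonic seizures recorded. ED50 by Litchfield–Wilcoxon; chi-square with Yates correction.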
# Mus musculus [20] = assay: Tested for NMDLA induced seizures and protection against full generalized tonic seizures was recorded; Percentage of protection at 30 mg/kg per os.; settings: po
# Mus musculus [21] = assay: as §6; type: functional; summary of the method: as §7; remark: listed apart in the source
# Mus musculus [22] = assay: yohimbine induced seizures by administrating sc and the compound which do not exhibit at least one clonic seizure within 60 min was recorded; Percentage of protection at 100 mg/kg per os.; type: functional; settings: 1 h, route subcutaneous; summary of the method: as §5
smiles,measurement,setting,value
Cc1nn2c(N)nnc2cc1Cc1c(Cl)cccc1Cl,ED50,Mus musculus [1],93 mg/kg
same,Locomotor activity,Mus musculus [2],16%
same,TD50,[3],410 mg/kg
same,ED50,Mus musculus [4],76 mg/kg
same,ED50,Mus musculus [5],34.5 mg/kg
same,PI,[6],44.5
same,ED50,Mus musculus [7],9.2 mg/kg
same,ED50,Mus musculus [8],76 mg/kg
same,ED50,Mus musculus [9],14 mg/kg
Cc1nnc(NNC(=O)C(C)C)cc1Cc1ccccc1Cl,Locomotor activity,Mus musculus [10],-57%
same,% protection at 100 mg/kg,Mus musculus [11],17%
Cc1nn2cnnc2cc1Cc1ccccc1,ED50,Mus musculus [1],63 mg/kg
same,pct protection,Mus musculus [12],20%
same,Locomotor activity,Mus musculus [2],8%
same,percent protection,Mus musculus [13],0%
same,TD50,[3],170 mg/kg
same,ED50,Mus musculus [5],85 mg/kg
same,PI,[6],17.9
same,ED50,Mus musculus [7],9.5 mg/kg
same,ED50,Mus musculus [9],25 mg/kg
Cc1nn2c(N)nnc2cc1Cc1ccc(F)cc1,Locomotor activity,Mus musculus [10],-15%
same,ED50,Mus musculus [7],43 mg/kg
Cc1nnc(NNC(=O)c2ccccc2)cc1Cc1ccccc1,Locomotor activity,Mus musculus [10],-62%
same,% protection at 100 mg/kg,Mus musculus [11],17%
Cc1nn2cc(-c3ccccc3)nc2cc1Cc1ccccc1,Locomotor activity,Mus musculus [2],12%
same,ED50,Mus musculus [7],105 mg/kg
Cc1nn2c(C)nnc2cc1Cc1ccccc1,Locomotor activity,Mus musculus [2],47%
same,ED50,Mus musculus [7],26 mg/kg
Cc1nn2cnnc2cc1Cc1c(Cl)cccc1Cl,pct protection,Mus musculus [14],12.5%
same,ED50,Mus musculus [1],125 mg/kg
same,Locomotor activity,Mus musculus [2],13%
same,TD50,[3],88 mg/kg
same,ED50,Mus musculus [4],150 mg/kg
same,ED50,Mus musculus [5],39.5 mg/kg
same,PI,[6],14.2
same,ED50,Mus musculus [7],6.2 mg/kg
same,ED50,Mus musculus [8],70 mg/kg
CCCC(CCC)C(=O)[O-].[Na+] [VALPROATE SODIUM],Locomotor activity,Mus musculus [10],-5%
same,pct protection,Mus musculus [12],20%
same,ED50,Mus musculus [13],10 mg/kg
same,TD50,[3],208 mg/kg
same,PI,[6],1.9
same,ED50,Mus musculus [7],112 mg/kg
same,percent protection,Mus musculus [9],0%
same,percent protection,Mus musculus [15],0%
Cc1ccc(Cc2cc3nnc(N)n3nc2C)cc1,Locomotor activity,Mus musculus [10],-8%
same,ED50,Mus musculus [7],22.5 mg/kg
Cc1nnc(NNC(=O)N(c2ccccc2)c2ccccc2)cc1Cc1ccccc1,% protection at 100 mg/kg,Mus musculus [11],15%
same,Locomotor activity,Mus musculus [2],9%
Cc1nnc(NNC(=O)C(C)C)cc1Cc1ccccc1,Locomotor activity,Mus musculus [10],-67%
same,percent protection,Mus musculus [11],0%
Cc1nn2c(N)nnc2cc1Cc1ccccc1,ED50,Mus musculus [1],94 mg/kg
same,pct protection,Mus musculus [12],20%
same,Locomotor activity,Mus musculus [2],11%
same,ED50,Mus musculus [13],20 mg/kg
same,TD50,[3],> 800 mg/kg
same,ED50,Mus musculus [5],35 mg/kg
same,PI,[6],36.4
same,ED50,Mus musculus [7],22 mg/kg
same,ED50,Mus musculus [9],14 mg/kg
Cc1nn2cnnc2cc1Cc1ccccc1Cl,Locomotor activity,Mus musculus [2],5%
same,ED50,Mus musculus [7],6 mg/kg
O=C1NC(=O)C(c2ccccc2)(c2ccccc2)N1 [PHENYTOIN],Locomotor activity,Mus musculus [10],-16%
same,percent protection,Mus musculus [12],0%
same,ED50,Mus musculus [13],10 mg/kg
same,percent protection,Mus musculus [16],0%
same,TD50,[3],30.5 mg/kg
same,PI,[6],7.6
same,ED50,Mus musculus [7],4 mg/kg
same,percent protection,Mus musculus [9],0%
same,percent protection,Mus musculus [17],0%
Cc1nn2c(NC(=O)c3ccccc3)nnc2cc1Cc1ccccc1,Locomotor activity,Mus musculus [2],7%
same,ED50,Mus musculus [7],35 mg/kg
Cc1nnc(NNC(=O)Nc2ccccc2)cc1Cc1ccccc1Cl,Locomotor activity,Mus musculus [10],-3%
same,% protection at 100 mg/kg,Mus musculus [11],33%
Cc1nnc(NNC(=O)Nc2ccccc2)cc1Cc1ccccc1,percent protection,Mus musculus [11],0%
Cc1nn2c(C)nnc2cc1Cc1ccccc1Cl,Locomotor activity,Mus musculus [10],-1%
same,ED50,Mus musculus [7],30.5 mg/kg
Cc1nn2c(-c3ccccc3)nnc2cc1Cc1ccccc1,Locomotor activity,Mus musculus [2],2%
same,ED50,Mus musculus [7],108 mg/kg
Cc1nn2c(N)nnc2cc1Cc1ccccc1Cl,Locomotor activity,Mus musculus [10],-7%
same,ED50,Mus musculus [7],17.4 mg/kg
CCC1(c2ccccc2)C(=O)NC(=O)NC1=O [PHENOBARBITAL],Locomotor activity,Mus musculus [2],33%
same,TD50,[3],33 mg/kg
same,ED50,Mus musculus [4],17 mg/kg
same,PI,[6],7.2
same,ED50,Mus musculus [7],4.6 mg/kg
same,ED50,Mus musculus [8],15 mg/kg
same,ED50,Mus musculus [18],20 mg/kg
same,percent protection,Mus musculus [15],0%
same,ED50,Mus musculus [19],30 mg/kg
CN1C(=O)CN=C(c2ccccc2)c2cc(Cl)ccc21 [DIAZEPAM],ED50,Mus musculus [20],30 mg/kg
same,TD50,[3],2.8 mg/kg
same,ED50,Mus musculus [4],2.3 mg/kg
same,ED50,Mus musculus [5],1.1 mg/kg
same,PI,[6],0.7
same,ED50,Mus musculus [7],4 mg/kg
same,ED50,Mus musculus [8],0.5 mg/kg
same,ED50,Mus musculus [18],0.39 mg/kg
NC(=O)N1c2ccccc2C=Cc2ccccc21 [CARBAMAZEPINE],percent protection,Mus musculus [21],0%
same,Locomotor activity,Mus musculus [2],7%
same,TD50,[3],40 mg/kg
same,ED50,Mus musculus [5],8.5 mg/kg
same,ED50,Mus musculus [22],10 mg/kg
same,PI,[6],7.3
same,ED50,Mus musculus [7],5.5 mg/kg
same,ED50,Mus musculus [8],17.5 mg/kg
same,ED50,Mus musculus [9],20 mg/kg
Cc1nnc(NC(N)=O)cc1Cc1ccccc1,Locomotor activity,Mus musculus [10],-5%
same,ED50,Mus musculus [1],111 mg/kg
same,pct protection,Mus musculus [12],20%
same,ED50,Mus musculus [13],10 mg/kg
same,TD50,[3],140 mg/kg
same,ED50,Mus musculus [5],28 mg/kg
same,PI,[6],13.7
same,ED50,Mus musculus [7],10.2 mg/kg
same,ED50,Mus musculus [9],12.5 mg/kg
